Data set [1] in a line: Toxicity in BALB/c mouse infected with Trypanosoma cruzi MHOM/Pe/2011/Arequipa;DTU 5 bloodstream trypomastigote assessed as change in serum aspartate aminotransferase level in acute phase at 20 mg/kg/day, po administered for 5 consecutive days starting from day 8 post infection and measured at day 14 post infection by biochemical analysis relative to control. It counts as organism-based. The conditions noted are these: in vivo.

The test system of a further data set is Trypanosoma cruzi. Briefly: Inhibition of Trypanosoma cruzi MHOM/Pe/2011/Arequipa;DTU 5 epimastigote Fe-SOD at 25 uM. The method, boiled down: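 Fe-SOD excreted by exponentially growing T. cruzi Arequipa epimastigotes cultured in supplemented MTL at 28 °C. Protein quantified by Bradford. SOD activity measured by the Beyer–Fridovich method. IC50 from inhibition curves by nonlinear regression. Mean of three independent determinations ± standard deviation.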

A short description of data set [2]: Toxicity in BALB/c mouse infected with Trypanosoma cruzi MHOM/Pe/2011/Arequipa;DTU 5 bloodstream trypomastigote assessed as change in serum uric acid level in acute phase at 20 mg/kg/day, po administered for 5 consecutive days starting from day 8 post infection and measured on day 100 post infection by biochemical analysis relative to control. Type of data set: organism-based. The conditions noted are these: in vivo.

Data set [3] can be described thus: Toxicity in BALB/c mouse infected with Trypanosoma cruzi MHOM/Pe/2011/Arequipa;DTU 5 bloodstream trypomastigote assessed as increase in serum alanine aminotransferase level in acute phase at 20 mg/kg/day, po administered for 5 consecutive days starting from day 8 post infection and measured on day 100 post infection by biochemical analysis relative to control. Type of data set: organism-based. The conditions noted are these: in vivo.

The nature of data set [4]: Toxicity in BALB/c mouse infected with Trypanosoma cruzi MHOM/Pe/2011/Arequipa;DTU 5 bloodstream trypomastigote assessed as change in serum uric acid level in chronic phase at 20 mg/kg/day, po administered for 5 consecutive days starting from day 70 post infection and measured at day 76 post infection relative to control. The following applies: in vivo. Type of data set: organism-based.

The nature of data set [5]: Mutagenecity against Salmonella typhimurium TA97a assessed as number of colonies at 7.4 ug/plate in absence of Sprague-Dawley rat S9 with metabolic activation measured after 48 hrs by Ames test ( Rvb = 37 +/- 6.5). Type of data set: toxicity. The following applies: salmonella enterica subsp. enterica serovar typhimurium, s9, 48 h. Background: The Ames test uses bacterial strains that need an amino acid and regain growth without it when mutated back.

Data set [6] is described as follows: Mutagenecity against Salmonella typhimurium TA97a assessed as number of colonies at 66.7 ug/plate in absence of Sprague-Dawley rat S9 […] measured after 48 hrs by Ames test ( Rvb = 37 +/- 6.5). It counts as toxicity. The following applies: salmonella enterica subsp. enterica serovar typhimurium, s9, 48 h.
The nature of data set [7]: Mutagenecity against Salmonella typhimurium TA98 assessed as number of colonies at 22.2 ug/plate in absence of Sprague-Dawley rat S9 measured after 48 hrs by Ames test (reference value: 3 +/- 2.6). It counts as toxicity. The conditions noted are these: salmonella enterica subsp. enterica serovar typhimurium, s9, 48 h.
Data set [8] can be described thus: Mutagenecity against Salmonella typhimurium TA98 assessed as number of colonies at 7.4 ug/plate in presence of Sprague-Dawley rat S9 measured after 48 hrs by Ames test (reference value: 4 +/- 2). Type of data set: toxicity, subcellular. The conditions noted are these: salmonella enterica subsp. enterica serovar typhimurium, s9, 48 h.
Data set [9] can be described thus: Mutagenecity against Salmonella typhimurium TA 100 assessed as number of colonies at 7.4 ug/plate in absence of Sprague-Dawley rat S9 with metabolic activation measured after 48 hrs by Ames test (reference value: 35.7 +/- 0.6). Type of data set: toxicity. The following applies: salmonella enterica subsp. enterica serovar typhimurium, s9, 48 h.
A short description of data set [10]: Mutagenecity against Salmonella typhimurium TA 102 assessed as number of colonies at 7.4 ug/plate in presence of Sprague-Dawley rat S9 with metabolic activation measured after 48 hrs by Ames test (reference value: 72 +/- 1). Type of data set: toxicity, subcellular. The conditions noted are these: salmonella enterica subsp. enterica serovar typhimurium, s9, 48 h.

Data set [11] can be described thus: Mutagenecity against Salmonella typhimurium TA1535 assessed as number of colonies at 7.4 […] in presence of Sprague-Dawley rat S9 measured after 48 hrs by Ames test (reference value: 5 +/- 3.6). The following applies: salmonella enterica subsp. enterica serovar typhimurium, s9, 48 h. Type of data set: toxicity, subcellular.
A short description of data set [12]: Mutagenecity against Salmonella typhimurium TA1535 assessed as number of colonies at 22.2 ug/plate in presence of Sprague-Dawley rat S9 measured after 48 hrs by Ames test (reference value: 5 +/- 3.6). The conditions noted are these: salmonella enterica subsp. enterica serovar typhimurium, s9, 48 h. Type of data set: toxicity, subcellular.
The nature of data set [13]: Toxicity in BALB/c mouse infected with Trypanosoma cruzi MHOM/Pe/2011/Arequipa;DTU 5 bloodstream trypomastigote assessed as increase in serum aspartate aminotransferase level in acute phase at 20 mg/kg/day, po administered for 5 consecutive days starting from day 8 post infection and measured on day 100 post infection by biochemical analysis relative to control. It counts as organism-based. The conditions noted are these: in vivo.

The nature of data set [14]: Toxicity in BALB/c mouse infected with Trypanosoma cruzi MHOM/Pe/2011/Arequipa;DTU 5 bloodstream trypomastigote assessed as change in serum alkaline phosphatase level in acute phase at 20 mg/kg/day, po administered for 5 consecutive days and measured on day 100 post infection by biochemical analysis relative to control. Type of data set: organism-based. The conditions noted are these: in vivo.

Calls of active or inactive are those of the source. The rule behind the calls is not given here.

As for `O=C(CCN1CCN(c2ccc(C(F)(F)F)cc2)CC1)c1ccc(O)cc1`, the Activity in data set [1] was above 10%. Also, in the data set on Trypanosoma cruzi, the inhibition entry is “Active”.

With `O=C(CCN1CCN(c2ccc(Cl)cc2)CC1)c1ccc(O)cc1`, the Activity in data set [2] is above 10%; in data set [3], “<= 20%”; in data set [4], above 10%; in data set [5], 34.4; in data set [6] it was 31.3; in data set [7], 4.7. Besides, the Activity in data set [8] was 6; in data set [9], 32.3; in data set [10], 75; in data set [11], 5.5; in [12] it was 3.

For `O=C(Cn1ccnc1[N+](=O)[O-])NCc1ccccc1` [BENZNIDAZOLE], the Activity result in data set [13] is given as “<= 10%”; in data set [14], above 10%.
